Experimental data published in ChEMBL document CHEMBL1131088 (J Med Chem, 1998).

Key:
[1] = target: Dihydroorotate dehydrogenase (quinone), mitochondrial (Homo sapiens, UniProt Q02127); assay: In vitro inhibitory activity against human dihydroorotate dehydrogenase (DHODH)
Jurkat = assay: In vitro inhibitory activity against Jurkat cell proliferation; type: functional, cell-based; settings: Homo sapiens
How it was run: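 Human Jurkat T cells kept in FCS-supplemented RPMI; 5 × 10⁴ cells/well cultured 2 days in 200 μL RPMI with test compound. Proliferation read as [³H]thymidine incorporation at the end of culture.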

Mus musculus [2] = species on record: Mus musculus; assay: In vitro inhibitory activity against murine antibody response to T-cell independent B-cell antigen TNP-LPS (type I); type: functional
How it was run: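 C57Bl/6 nu/nu and C57Bl/6 spleen cells, 2 × 10⁵/well in duplicate, IMDM-ATL + 10% FCS with serial drug dilutions and optimal TNP-LPS, 4 days at 37 °C. Pooled supernatants went to ELISA on BSA-DNP plates, developed with biotin anti-mouse IgM, streptavidin-alkaline phosphatase and pNPP, read at 405/490 nm. % inhibition was taken relative to unstimulated (low) and stimulated (high) controls.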

Mus musculus [3] = species on record: Mus musculus; assay: In vitro inhibitory activity against mouse mixed lymphocyte reaction (MLR); type: functional
How it was run: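 Equal numbers of C57Bl/6 (H-2^b) and CBA/2 (H-2^k) spleen cells mixed; 4 × 10⁵ cells/well with serial dilutions (DMSO/water) in 200 μL complete RPMI, 4 days, 37 °C, 5% CO₂. Proliferation by [³H]thymidine incorporation.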

Dihydroorotate dehydrogenase (quinone), mitochondrial, sequence (Q02127 whole entry): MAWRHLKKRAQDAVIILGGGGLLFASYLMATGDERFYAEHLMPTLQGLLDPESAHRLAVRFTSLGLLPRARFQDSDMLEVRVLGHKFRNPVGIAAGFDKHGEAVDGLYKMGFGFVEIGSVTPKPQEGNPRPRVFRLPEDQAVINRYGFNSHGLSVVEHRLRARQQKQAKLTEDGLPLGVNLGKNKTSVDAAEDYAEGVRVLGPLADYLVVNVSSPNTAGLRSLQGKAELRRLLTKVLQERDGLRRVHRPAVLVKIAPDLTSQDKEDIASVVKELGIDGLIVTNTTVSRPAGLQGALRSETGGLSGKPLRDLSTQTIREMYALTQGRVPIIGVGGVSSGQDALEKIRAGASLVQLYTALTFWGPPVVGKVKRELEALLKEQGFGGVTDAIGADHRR

IC50 [1] [µM] | IC50 (Jurkat) [µM] | IC50 (Mus musculus [2]) [µM] | IC50 (Mus musculus [3]) [µM] | Structure (SMILES)
16.5 | > 50 | 26.5 | 16.5 | Cc1cc(Nc2ccc(C(F)(F)F)cc2)[nH]n1
22.5 | 43 | 14.6 | 18.7 | Cc1n[nH]c(Nc2ccc(C(F)(F)F)cc2)c1C
22.4 | – | 35 | – | Cc1n[nH]c(Nc2c(F)cc(F)cc2F)c1C#N
6.2 | 31.2 | 13.8 | 3.4 | FC(F)(F)c1ccc(Nc2[nH]nc3c2CCCC3)cc1
> 50 | – | > 50 | – | Cc1n[nH]c(Nc2ccccc2C(F)(F)F)c1C#N
4 | > 50 | 4.7 | 3.1 | CC(C)c1n[nH]c(Nc2ccc(C(F)(F)F)cc2)c1C#N
> 50 | 31.8 | 22.4 | 2.9 | N#Cc1c(C2CCCC2)n[nH]c1Nc1ccc(C(F)(F)F)cc1
> 50 | 47.2 | 23.1 | 16.1 | Cc1nn(C)c(Nc2ccc(C(F)(F)F)cc2)c1C#N
> 50 | > 50 | 5.8 | 5.3 | CC(C)(C)c1[nH]nc(Nc2ccc(C(F)(F)F)cc2)c1C#N
> 50 | 10.8 | 13.6 | 3.6 | N#Cc1c(-c2ccncc2)n[nH]c1Nc1ccc(C(F)(F)F)cc1
> 50 | – | 27 | – | N#Cc1c(-c2cccnc2)n[nH]c1Nc1ccc(C(F)(F)F)cc1
> 50 | – | > 50 | – | N#Cc1c(-c2ccco2)n[nH]c1Nc1ccc(C(F)(F)F)cc1
2.7 | – | 21.3 | – | Cc1n[nH]c(Nc2ccc(C(F)(F)F)cc2)c1CO
> 50 | – | 23.8 | – | CCOC(=O)c1c(C)n[nH]c1Nc1ccc(C(F)(F)F)cc1
> 50 | – | 20.9 | – | Cc1n[nH]c(Nc2ccc(C(F)(F)F)c(Br)c2)c1C#N
> 50 | > 50 | 14.7 | 3.7 | N#Cc1c(Nc2ccc(C(F)(F)F)cc2)n[nH]c1N
> 50 | – | > 50 | – | Cc1n[nH]c(Nc2cccc(C(F)(F)F)c2)c1C#N
> 50 | – | > 50 | – | N#Cc1c(-c2cccs2)n[nH]c1Nc1ccc(C(F)(F)F)cc1
> 50 | > 50 | > 50 | > 50 | Cc1n[nH]c(Nc2ccccc2)c1C#N

IC50 [1] [µM] | IC50 (Jurkat) [µM] | IC50 (Mus musculus [2]) [µM] | IC50 (Mus musculus [3]) [µM] | Structure (SMILES)
> 50 | > 50 | 19.1 | 23.6 | Cc1n[nH]c(N(C)c2ccc(C(F)(F)F)cc2)c1C#N
3.2 | > 50 | 11.6 | 6 | Cc1n[nH]c(Nc2ccc(C#N)cc2)c1C#N
3.6 | 12.3 | 30.6 | 7.6 | Cc1n[nH]c(Nc2ccc(C(C)(C)C)cc2)c1C#N
> 50 | – | > 50 | – | Cc1n[nH]c(Nc2ccc(N)cc2)c1C#N
> 50 | – | 29.4 | – | Cc1n[nH]c(Nc2ccc(C(F)(F)F)cc2)c1-c1ccccc1
12.1 | – | > 50 | – | Cc1ccc(Nc2[nH]nc(C)c2C#N)cc1
> 50 | > 50 | 17.1 | 40.5 | Cc1n[nH]c(NCc2ccc(C(F)(F)F)cc2)c1C#N
> 50 | 16.2 | 28 | 6.7 | Cc1n[nH]c(Nc2cc(C(F)(F)F)cc(C(F)(F)F)c2)c1C#N
> 50 | – | > 50 | – | N#Cc1c(Nc2ccc(C(F)(F)F)cc2)n[nH]c1O
9 | > 50 | 6.5 | 4.3 | Cc1n[nH]c(Nc2ccc([N+](=O)[O-])cc2)c1C#N
19.4 | > 50 | 9.2 | 7.4 | Cc1n[nH]c(Nc2ccc(F)cc2)c1C#N
> 50 | 38.7 | 16.9 | 7.5 | CCNc1[nH]nc(Nc2ccc(C(F)(F)F)cc2)c1C#N
2.6 | > 50 | 5.3 | 2.1 | Cc1n[nH]c(Nc2ccc(C(F)(F)F)cc2)c1C#N
6.5 | 17.7 | 16.7 | 8.6 | O=C1CCCc2n[nH]c(Nc3ccc(C(F)(F)F)cc3)c21
> 50 | 41 | 17.4 | 20.3 | C/C(=N\N)c1c(C)n[nH]c1Nc1ccc(C(F)(F)F)cc1
> 50 | – | 32 | – | N#Cc1c(-c2ccccc2)n[nH]c1Nc1ccc(C(F)(F)F)cc1
– | > 10 | – | – | C/C=C/C[C@@H](C)[C@@H](O)[C@H]1C(=O)N[C@@H](CC)C(=O)N(C)CC(=O)N(C)[C@@H](CC(C)C)C(=O)N[C@@H](C(C)C)C(=O)N(C)[C@@H](CC(C)C)C(=O)N[C@@H](C)C(=O)N[C@H](C)C(=O)N(C)[C@@H](CC(C)C)C(=O)N(C)[C@@H](CC(C)C)C(=O)N(C)[C@@H](C(C)C)C(=O)N1C [CYCLOSPORINE]
– | 41.4 | 5.1 | 7.4 | Cc1oncc1C(=O)Nc1ccc(C(F)(F)F)cc1 [LEFLUNOMIDE]

Structure (SMILES) | IC50 [1] [µM] | IC50 (Jurkat) [µM] | IC50 (Mus musculus [2]) [µM] | IC50 (Mus musculus [3]) [µM]
Cc1n[nH]c(Nc2ccc(OC(F)(F)F)cc2)c1C#N | 0.5 | 16.1 | 20 | 0.45
